PMC2233745 (The Journal of General Physiology, 2001)
Changes are numbered by the printed parent chain. Like-named read-outs stand apart in the source and are kept apart here. Ends that are not written are not given here.

Legend:
[1] = test system: PDE activity in GH4C1 cells; test: Effect of PDE inhibitors on forskolin-induced Ca2+ influx in GH4C1 cells; assay type: cell-based, rat; details: Δ61–90/C460W/E583M channels, 10 μM forskolin, 1 μM nimodipine
[2] = test system: PDE activity in HEK-293 cells; test: Effects of PDE inhibitors on forskolin-induced Ca2+ influx in HEK-293 cells; assay type: cell-based, human; details: C460W/E583M channels, 1 μM forskolin, IBMX 10 or 100 μM, RO-20-1724 10 μM
HEK-293 cells = test: Equilibration of PDE inhibitors across the plasma membrane; assay type: cell-based, human; details: data not shown
CNG channel = CNG channel activity in excised patches with PDE inhibitor; assay type: biochemical, rat; details: 100 μM IBMX, data not shown
Outline: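 Patch clamp on rat olfactory CNG channels expressed from an adenovirus vector. Gigaohm seals were formed, then patches were excised by shearing the cell off the pipette with a liquid jet. Currents were elicited by 250-ms pulses to +50 and −50 mV from a 0 mV holding potential and sampled at five times the filter setting.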

[3] = target: T1, E583M rat olfactory CNG channel (Rattus norvegicus, UniProt Q00195, E583M); test: Excised inside-out patch recording, E583M CNG channel; assay type: biochemical; details: for N (Hill coefficient): mean ± SD of three experiments
T1 sequence (Q00195 1-664 E583M): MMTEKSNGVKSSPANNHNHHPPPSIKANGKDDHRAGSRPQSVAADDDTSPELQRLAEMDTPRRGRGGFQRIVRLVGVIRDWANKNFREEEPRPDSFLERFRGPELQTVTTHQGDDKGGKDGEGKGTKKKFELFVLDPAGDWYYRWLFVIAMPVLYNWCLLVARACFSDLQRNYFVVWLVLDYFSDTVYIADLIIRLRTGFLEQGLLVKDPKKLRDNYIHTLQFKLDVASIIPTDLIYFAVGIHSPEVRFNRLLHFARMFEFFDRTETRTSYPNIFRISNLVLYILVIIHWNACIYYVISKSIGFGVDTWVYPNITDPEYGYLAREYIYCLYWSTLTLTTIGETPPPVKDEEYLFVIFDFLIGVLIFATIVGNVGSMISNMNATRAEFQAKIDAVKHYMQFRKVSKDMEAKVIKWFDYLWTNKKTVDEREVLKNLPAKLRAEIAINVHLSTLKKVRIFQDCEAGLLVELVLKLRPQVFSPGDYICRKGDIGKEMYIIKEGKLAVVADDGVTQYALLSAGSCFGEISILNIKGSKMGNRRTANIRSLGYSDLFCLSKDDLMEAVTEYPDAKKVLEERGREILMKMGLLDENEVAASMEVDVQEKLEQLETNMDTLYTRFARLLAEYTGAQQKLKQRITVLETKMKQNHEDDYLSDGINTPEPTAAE

[4] = target: T2, C460W/E583M rat olfactory CNG channel (Rattus norvegicus, UniProt Q00195, C460W/E583M); test: Excised inside-out patch recording, C460W/E583M CNG channel; assay type: biochemical; details: for N (Hill coefficient): mean ± SD of three experiments
T2 sequence (Q00195 1-664 C460W/E583M): T1 sequence (Q00195 1-664 E583M) with C460W

[5] = target: T3, WT rat olfactory CNG channel α subunit (Rattus norvegicus, UniProt Q00195); test: Excised inside-out patch recording, WT CNG channel; assay type: biochemical; details: for N (Hill coefficient): mean ± SD of three experiments
T3 sequence (Q00195 1-664): T1 sequence (Q00195 1-664 E583M) with M583E

[6] = target: T4, Δ61–90/C460W/E583M rat olfactory CNG channel (Rattus norvegicus, UniProt Q00195, C460W/DEL61-90/E583M); test: Excised inside-out patch recording, Δ61–90/C460W/E583M CNG channel; assay type: biochemical; details: Δ61-90/C460W/E583M channel, mean ± SD of three experiments; for EC50: read-out: K1/2 (concentration that gives half-maximal current)
T4 sequence (Q00195 with tags, fused parts or gaps DEL61-90/C460W/E583M): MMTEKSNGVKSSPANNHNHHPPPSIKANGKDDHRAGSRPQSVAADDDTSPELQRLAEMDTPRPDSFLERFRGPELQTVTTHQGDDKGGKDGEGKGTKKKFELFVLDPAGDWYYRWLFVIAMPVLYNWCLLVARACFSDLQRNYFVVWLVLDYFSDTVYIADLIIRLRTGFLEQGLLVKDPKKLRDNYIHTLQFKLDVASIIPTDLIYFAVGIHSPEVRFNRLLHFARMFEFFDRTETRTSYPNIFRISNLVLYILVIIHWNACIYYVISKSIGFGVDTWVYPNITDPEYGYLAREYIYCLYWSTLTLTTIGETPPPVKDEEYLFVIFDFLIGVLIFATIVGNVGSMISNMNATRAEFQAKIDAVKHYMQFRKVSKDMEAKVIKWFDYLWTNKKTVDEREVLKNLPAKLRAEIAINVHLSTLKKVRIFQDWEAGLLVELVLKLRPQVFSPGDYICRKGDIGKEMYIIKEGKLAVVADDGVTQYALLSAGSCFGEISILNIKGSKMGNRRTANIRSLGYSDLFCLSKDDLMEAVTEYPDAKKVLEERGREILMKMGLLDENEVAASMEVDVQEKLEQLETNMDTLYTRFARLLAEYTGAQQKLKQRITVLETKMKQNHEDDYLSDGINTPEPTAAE

[7] = test system: GH4C1 cells expressing C460W/E583M channels; test: AC activator-induced Ca2+ influx in GH4C1 cells expressing C460W/E583M channels; assay type: cell-based, rat; details: after vehicle or 100 μM IBMX
Outline: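 Rat GH4C1 cells kept in Ham's F-10 (15% horse serum, 2.5% FBS, pH 6.8, 37°C), adenovirus-infected (MOI 50), assayed within 12 h of harvest at 48 h post-infection. Loaded 70 min with 4 μM fura-2/AM at room temperature, then washed. Read in pH 7.4 saline (1 mM CaCl2) at ex 380/em 510 nm as ΔF/F0. Nimodipine 1 μM at time zero; IBMX/vehicle at 60 s; agonist afterwards.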

[8] = test system: HEK-293 and C6–2B glioma cells; details: ref Rich et al. 2000, cited from earlier work
[9] = test system: HEK-293 cells expressing CNG channels; test: Forskolin-induced Ca2+ influx through expressed CNG channels in HEK-293 cells; assay type: cell-based, human; details: for forskolin concentration at which delay and rate of Ca2+ influx saturate: 100 μM IBMX
Outline: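 HEK-293 cells were infected with channel-encoding adenovirus (MOI 10) and detached at 24 h with PBS/0.03% EDTA. They were loaded at room temperature for 30–40 min with 4 μM fura-2/AM and 0.02% pluronic F-127, then resuspended in HEPES-buffered saline with 1 mM CaCl2, pH 7.4, and stirred in a cuvette. 100 μM IBMX was added at 0 s and forskolin at 180 s. ΔF/F0 was read at ex 380/em 510 nm; n = 4 batches.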

[10] = test system: voltage-gated Ca2+ channels; test: Block of Ca2+ influx through voltage-gated Ca2+ channels in GH4C1 cells; assay type: cell-based, rat; details: 1 μM nimodipine, membrane depolarization in 24 mM external KCl, data not shown
[11] = read-out: K1/2 (concentration that gives half-maximal current), +50 mV, mean ± SD of three experiments
[12] = read-out: K1/2 (concentration that gives half-maximal current), −50 mV, mean ± SD of three experiments
[13] = read-out: K1/2, +50 mV, experiment shown in Fig. 2

For `COCc1nc2c([nH]1)c(=O)n(C)c(=O)n2CC(C)C` [8-methoxymethyl-IBMX], the “effect on PDE activity / forskolin-induced Ca2+ influx” value [1] was “significantly inhibited PDE activity”.
For `CCOC(=O)c1cnc2c(cnn2CC)c1NN=C(C)C` [Etazolate], the “effect on forskolin-induced Ca2+ influx” value [2] was “significantly increased the forskolin-induced Ca^2+ influx”.
In the case of `CC(C)Cn1c(=O)n(C)c(=O)c2[nH]cnc21` [IBMX, 3-isobutyl-1-methylxanthine], the “effect on forskolin-induced Ca2+ influx” value [2] is reported as “significant forskolin-induced Ca^2+ influx was observed”, the “effect on PDE activity / forskolin-induced Ca2+ influx” value [1] is reported as “significantly inhibited PDE activity” and the “time to complete equilibration across the plasma membrane” value (from here on “time”) (HEK-293 cells) is reported as < 180 s. For the same compound, the “effect on CNG channel activity in excised patches” value (CNG channel) was “did not alter CNG channel activity”.
In the case of `CCCCOc1cc(CC2CNC(=O)N2)ccc1OC` (stereo not shown) [RO-20-1724, 4-(3-butoxy-4-methoxybenzyl)-2-imidazolidinone], the “effect on forskolin-induced Ca2+ influx” value [2] is reported as “significant forskolin-induced Ca^2+ influx was observed”, the “effect on PDE activity / forskolin-induced Ca2+ influx” value [1] is reported as “also inhibited PDE activity” and the “time” value (HEK-293 cells) is reported as < 180 s.
In the case of `COc1ccc(C2CNC(=O)C2)cc1OC1CCCC1` (stereo not shown) [Rolipram], the “effect on forskolin-induced Ca2+ influx” value [2] is reported as “significantly increased the forskolin-induced Ca^2+ influx”, the “effect on PDE activity / forskolin-induced Ca2+ influx” value [1] is reported as “also inhibited PDE activity” and the “time” value (HEK-293 cells) is reported as < 180 s.
In the case of `Nc1nc2c(ncn2[C@@H]2O[C@@H]3COP(=O)(O)O[C@H]3[C@H]2O)c(=O)[nH]1` [cGMP], the “N (Hill coefficient)” value ([3]; +50 mV) is reported as 2.4 ± 0.2, the EC50 [3, 11] is reported as 28 ± 2 µM and the EC50 [3, 12] is reported as 32 ± 4 µM. The EC50 [3, 13] was 25 µM, the “N (Hill coefficient)” value ([3]; −50 mV) was 1.9 ± 0.2 and the “N (Hill coefficient)” value ([4]; +50 mV) was 2.8 ± 0.3. For the same compound, the EC50 [4, 11] was 12 ± 2 µM, the EC50 [4, 12] was 6.2 ± 1 µM and the EC50 [4, 13] was 11 µM. For the same compound, the “N (Hill coefficient)” value ([4]; −50 mV) was 2.7 ± 0.1, the “N (Hill coefficient)” value ([5]; +50 mV) was 2.3 ± 0.1 and the EC50 [5, 11] was 1.6 ± 0.1 µM. For the same compound, the EC50 [5, 12] was 1.3 ± 0.4 µM, the “N (Hill coefficient)” value ([5]; −50 mV) was 2.5 ± 0.4 and the EC50 ([6]; +50 mV) was 36 ± 4 µM. For the same compound, the EC50 ([6]; −50 mV) was 16 ± 1 µM, the “N (Hill coefficient)” value ([6]; +50 mV) was 1.8 ± 0.2 and the “N (Hill coefficient)” value ([6]; −50 mV) was 2.6 ± 0.2.
For `C=C[C@@]1(C)CC(=O)[C@]2(O)[C@@]3(C)[C@@H](O)CCC(C)(C)[C@@H]3[C@H](O)[C@H](OC(C)=O)[C@@]2(C)O1` [forskolin], the “cAMP accumulation and Ca2+ influx after addition” value ([7]; 10 μM forskolin) is given as “caused additional cAMP accumulation and Ca^2+ influx”, the “forskolin-induced increase in cAMP concentration measured using CNG channels” value ([8]; local cAMP near the plasma membrane) is given as > 25 µM and the “forskolin-induced increase in cAMP concentration averaged throughout the accessible cell volume” value [8] is given as 1 to 2 µM. For the same compound, the “forskolin concentration at which delay and rate of Ca2+ influx saturate” value (shortened to “forskolin concentration”) ([9]; HEK-293 cells expressing C460W/E583M channel) was 5 µM, the “forskolin concentration” value ([9]; HEK-293 cells expressing E583M channel) was 20 µM and the “forskolin concentration” value ([9]; HEK-293 cells expressing WT channel) was > 50 µM. For the same compound, the “forskolin concentration” value ([9]; HEK-293 cells expressing Δ61–90/C460W/E583M channel) was 20 µM.
With `COCCOC(=O)C1=C(C)NC(C)=C(C(=O)OC(C)C)C1c1cccc([N+](=O)[O-])c1` (stereo not shown) [nimodipine] the “block of Ca2+ influx through voltage-gated Ca2+ channels” value [10] was “sufficient to block Ca^2+ influx through voltage-gated Ca^2+ channels” and the “effect on forskolin or pCPT-cGMP induced Ca2+ influx through CNG channels” value ([9]; 1 μM nimodipine, HEK-293 cells, data not shown) was “did not alter”.
With “vasoactive intestinal peptide (HSDAVFTDNYTRLRKQMAVKKYLNSILN; ends and bridges not checked; UniProt P01282 125-152, looked up) [VIP]” the “cAMP accumulation and Ca2+ influx after addition” value ([7]; 100 nM VIP) was “caused additional cAMP accumulation and Ca^2+ influx”.
